The results in this text go back to ChEMBL document CHEMBL1150203, “Antimicrobial diterpenes of Croton sonderianus, 1. Hardwickic and 3,4-secotrachylobanoic acids” (1991).

Assay [1] has as its system Bacillus subtilis. As to the kind of experiment: Antibacterial activity against Bacillus subtilis ATCC 6633 at 1 mg/ml after 24 hrs by agar-well diffusion assay. In kind it is functional. As to conditions: ATCC 6633, 24 h, read-out: IZ. An outline of the steps:
(§1)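 Agar-well diffusion on eugon agar, bacteria streaked by quadrant method from broth culture diluted 1:10 in sterile water; 11 mm wells given 100 μl of compound at 1 mg/ml; 37° incubation. Zone width (mm) read at 24 and 48 h, coded –, + (1–2), ++ (3–6), +++ (7–12), ++++ (>13); streptomycin sulfate positive control.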
On the technique in general: Agar diffusion results depend on both activity and mobility in agar.

The test system of assay [2] is Bacillus subtilis. Kind of assay: Antibacterial activity against Bacillus subtilis ATCC 6633 at 1 mg/ml after 48 hrs by agar-well diffusion assay. As to conditions: ATCC 6633, 48 h, read-out: IZ. In kind it is functional. In outline: as §1
The subject of assay [3] is Escherichia coli. Kind of assay: Antibacterial activity against Escherichia coli ATCC 10536 at 1 mg/ml after 24 hrs by agar-well diffusion assay. In kind it is functional. An outline of the steps:
as §1

Assay [4] has as its system Escherichia coli. Kind of assay: Antibacterial activity against Escherichia coli ATCC 10536 at 1 mg/ml after 48 hrs by agar-well diffusion assay. Type of assay: functional. An outline of the steps: as §1
Assay [5] deals with Staphylococcus aureus. As to the kind of experiment: Antibacterial activity against Staphylococcus aureus ATCC 6538 at 1 mg/ml after 24 hrs by agar-well diffusion assay. The conditions noted are these: for zone of inhibition at 1000 µg/mL: ATCC 6538, 24 h, read-out: IZ. Type of assay: functional. In outline:
as §1

The test system of assay [6] is Staphylococcus aureus. As to the kind of experiment: Antibacterial activity against Staphylococcus aureus ATCC 6538 at 1 mg/ml after 48 hrs by agar-well diffusion assay. Type of assay: functional. The conditions noted are these: for zone of inhibition at 1000 µg/mL: ATCC 6538, 48 h, read-out: IZ. An outline of the steps: as §1
For assay [7], the system named is Mycolicibacterium smegmatis. As to the kind of experiment: Antibacterial activity against Mycobacterium smegmatis ATCC 607 at 1 mg/ml after 48 hrs by agar-well diffusion assay. Type of assay: functional. The conditions noted are these: ATCC 607, 48 h, read-out: IZ. An outline of the steps: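 Quadrant-streaked eugon agar plates (broth culture diluted 1:10 in water) with 11 mm wells receiving 100 μl of 1 mg/ml compound, incubated at 37°; inhibition zone width in mm scored at 48 h and 72 h as –, +, ++, +++, ++++ (1–2, 3–6, 7–12, >13 mm); streptomycin sulfate control.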

The test system of assay [8] is Pseudomonas aeruginosa. Kind of assay: Antibacterial activity against Pseudomonas aeruginosa ATCC 15442 at 1 mg/ml after 24 hrs by agar-well diffusion assay. Type of assay: functional. In outline: as §1
Assay [9] deals with Pseudomonas aeruginosa. As to the kind of experiment: Antibacterial activity against Pseudomonas aeruginosa ATCC 15442 at 1 mg/ml after 48 hrs by agar-well diffusion assay. Type of assay: functional. In outline: as §1
In assay [10] the test system is Mycolicibacterium smegmatis. As to the kind of experiment: Antibacterial activity against Mycobacterium smegmatis ATCC 607 at 1 mg/ml after 48 hrs by agar-well diffusion assay. The conditions noted are these: ATCC 607, 48 h, read-out: IZ.
Assay [11] concerns Saccharomyces cerevisiae. Kind of assay: Antifungal activity against Saccharomyces cerevisiae ATCC 9763 at 1 mg/ml after 72 hrs by agar-well diffusion assay. In kind it is functional. In outline: (§2)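 Fungi and yeasts streaked on mycophil agar from broth culture diluted 1:10 in sterile water; 100 μl of compound at 1 mg/ml placed in 11 mm cork-borer wells; plates held at 30°. Inhibition zone width (mm) recorded at 48 and 72 h and coded – to ++++ (1–2, 3–6, 7–12, >13 mm); amphotericin B positive control.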

Assay [12] relates to Candida albicans. Kind of assay: Antifungal activity against Candida albicans ATCC 10231 at 1 mg/ml after 48 hrs by agar-well diffusion assay. Type of assay: functional. As to conditions: ATCC 10231, 48 h, read-out: IZ. In outline:
as §2

Assay [13] has as its system Candida albicans. Kind of assay: Antifungal activity against Candida albicans ATCC 10231 at 1 mg/ml after 72 hrs by agar-well diffusion assay. Type of assay: functional. As to conditions: ATCC 10231, 72 h, read-out: IZ. In outline: as §2
Assay [14] concerns Aspergillus niger. Kind of assay: Antifungal activity against Aspergillus niger ATCC 16888 at 1 mg/ml after 48 hrs by agar-well diffusion assay. In kind it is functional. In outline: as §2
For assay [15], the system named is Aspergillus niger. As to the kind of experiment: Antifungal activity against Aspergillus niger ATCC 16888 at 1 mg/ml after 72 hrs by agar-well diffusion assay. Type of assay: functional. An outline of the steps:
as §2

For assay [16], the system named is Trichophyton mentagrophytes. Kind of assay: Antifungal activity against Trichophyton mentagrophytes ATCC 9972 at 1 mg/ml after 48 hrs by agar-well diffusion assay. In kind it is functional. An outline of the steps:
as §2

Assay [17] relates to Trichophyton mentagrophytes. Kind of assay: Antifungal activity against Trichophyton mentagrophytes ATCC 9972 at 1 mg/ml after 72 hrs by agar-well diffusion assay. Type of assay: functional. In outline: as §2
Assay [18] concerns Trametes sanguinea. Kind of assay: Antifungal activity against Polyporus sanguineus ATCC 16422 at 1 mg/ml after 48 hrs by agar-well diffusion assay. Type of assay: functional. An outline of the steps: as §2
For assay [19], the system named is Trametes sanguinea. As to the kind of experiment: Antifungal activity against Polyporus sanguineus ATCC 16422 at 1 mg/ml after 72 hrs by agar-well diffusion assay. In kind it is functional. In outline:
as §2

In assay [20] the test system is Helminthosporium. Kind of assay: Antifungal activity against Helminthosporium ATCC 4671 at 1 mg/ml after 48 hrs by agar-well diffusion assay. In kind it is functional. In outline:
as §2

For assay [21], the system named is Helminthosporium. As to the kind of experiment: Antifungal activity against Helminthosporium ATCC 4671 at 1 mg/ml after 72 hrs by agar-well diffusion assay. In kind it is functional. An outline of the steps: as §2
Assay [22] has as its system Saccharomyces cerevisiae. As to the kind of experiment: Antifungal activity against Saccharomyces cerevisiae ATCC 9763 at 1 mg/ml after 48 hrs by agar-well diffusion assay. Type of assay: functional. In outline:
as §2

Molecules are shown by their SMILES. Where a name gives a salt, the structure may show the parent alone. Activity calls are given as the source filed them. The rule behind the calls is not given here.

For `C=C(C)[C@@H]1CC[C@@]23C[C@@H]4[C@@H](C[C@H]2[C@]1(C)CCC(=O)OC)[C@@]4(C)C3`, the zone of inhibition at 1000 µg/mL (in the assay with Bacillus subtilis [1]; in the assay on Bacillus subtilis [2]; in the assay with Staphylococcus aureus [5]; in the assay on Staphylococcus aureus [6]; in assay [7]; in [10]) was 1 mm in each case. The “inhibition zone (IZ)” value in the assay with Escherichia coli [3], in the assay with Escherichia coli [4], in the assay on Pseudomonas aeruginosa [8] and in the assay on Pseudomonas aeruginosa [9] was “inactive” throughout.
As to `COC(=O)C1=CCC[C@@H]2[C@@](C)(CCc3ccoc3)[C@H](C)CC[C@@]12C` [HARDWICKIC ACID METHYL ESTER], the “inhibition zone (IZ)” value with Saccharomyces cerevisiae [11], in the assay on Aspergillus niger [14], in the assay on Aspergillus niger [15], with Trametes sanguinea [18], in the assay on Trametes sanguinea [19] and with Escherichia coli [3] was “inactive” throughout. Also, the “inhibition zone (IZ)” value with Escherichia coli [4], in the assay with Pseudomonas aeruginosa [8], with Pseudomonas aeruginosa [9] and with Saccharomyces cerevisiae [22] was “inactive” in each case. The zone of inhibition at 1000 µg/mL is 1 mm in the assay on Candida albicans [12]; 1 mm in the assay with Candida albicans [13]; 1 mm in assay [16] (ATCC 9972, 48 h, read-out: IZ); 1 mm in assay [17] (ATCC 9972, 72 h, read-out: IZ); 1 mm with Helminthosporium [20] (ATCC 4671, 48 h, read-out: IZ); 1 mm in the assay with Helminthosporium [21] (ATCC 4671, 72 h, read-out: IZ). The zone of inhibition at 1000 µg/mL (with Bacillus subtilis [1]; in the assay on Bacillus subtilis [2]; in the assay on Staphylococcus aureus [5]; with Staphylococcus aureus [6]; in assay [7]; in assay [10]) was 1 mm each time.
With `CN[C@@H]1[C@H](O[C@H]2[C@H](O[C@H]3[C@H](O)[C@@H](O)[C@H](N=C(N)N)[C@@H](O)[C@@H]3N=C(N)N)O[C@@H](C)[C@]2(O)C=O)O[C@@H](CO)[C@H](O)[C@H]1O` [STREPTOMYCIN SULFATE], the zone of inhibition at 1000 µg/mL was 7 mm with Bacillus subtilis [1]; 7 mm with Bacillus subtilis [2]; 7 mm in the assay on Escherichia coli [3] (ATCC 10536, 24 h, read-out: IZ); 7 mm in the assay on Escherichia coli [4] (ATCC 10536, 48 h, read-out: IZ); 7 mm in the assay on Staphylococcus aureus [5]; 7 mm in the assay with Staphylococcus aureus [6]. Further, the zone of inhibition at 1000 µg/mL in [7] was greater than 12 mm; in the assay on Pseudomonas aeruginosa [8] (ATCC 15442, 24 h, read-out: IZ), 7 mm; in the assay with Pseudomonas aeruginosa [9] (ATCC 15442, 48 h, read-out: IZ), 3 mm; in assay [10] it was greater than 12 mm.
On to `COC(=O)CC[C@]1(C)C(C(C)=O)CC[C@@]23C[C@@H]4[C@@H](CC21)[C@@]4(C)C3` (stereo partly drawn), for which the “inhibition zone (IZ)” value (in the assay with Saccharomyces cerevisiae [11]; with Aspergillus niger [14]; with Aspergillus niger [15]; in [16]; in assay [17]; in the assay with Trametes sanguinea [18]) was “inactive” in each case. For the same molecule, the “inhibition zone (IZ)” value with Trametes sanguinea [19], in the assay on Helminthosporium [20], in the assay on Helminthosporium [21], with Escherichia coli [3], with Escherichia coli [4] and in the assay with Staphylococcus aureus [5] was “inactive” in each case. The “inhibition zone (IZ)” value with Staphylococcus aureus [6], with Pseudomonas aeruginosa [8], in the assay with Pseudomonas aeruginosa [9] and in the assay on Saccharomyces cerevisiae [22] was “inactive” in each case. The zone of inhibition at 1000 µg/mL with Candida albicans [12] turned out to be 1 mm; with Candida albicans [13] it was 1 mm; with Bacillus subtilis [1], 7 mm; with Bacillus subtilis [2], 3 mm; in assay [10] it was 3 mm.
